Here are results for 41 compounds from ChEMBL document CHEMBL4732082, “Development of novel benzimidazole-derived neddylation inhibitors for suppressing tumor growth invitro and invivo” (Eur J Med Chem, 2021).

For experiment [1], the target named is T1, NEDD8-activating enzyme E1 regulatory subunit (Homo sapiens) (UniProt Q13564).
T1 sequence (whole entry): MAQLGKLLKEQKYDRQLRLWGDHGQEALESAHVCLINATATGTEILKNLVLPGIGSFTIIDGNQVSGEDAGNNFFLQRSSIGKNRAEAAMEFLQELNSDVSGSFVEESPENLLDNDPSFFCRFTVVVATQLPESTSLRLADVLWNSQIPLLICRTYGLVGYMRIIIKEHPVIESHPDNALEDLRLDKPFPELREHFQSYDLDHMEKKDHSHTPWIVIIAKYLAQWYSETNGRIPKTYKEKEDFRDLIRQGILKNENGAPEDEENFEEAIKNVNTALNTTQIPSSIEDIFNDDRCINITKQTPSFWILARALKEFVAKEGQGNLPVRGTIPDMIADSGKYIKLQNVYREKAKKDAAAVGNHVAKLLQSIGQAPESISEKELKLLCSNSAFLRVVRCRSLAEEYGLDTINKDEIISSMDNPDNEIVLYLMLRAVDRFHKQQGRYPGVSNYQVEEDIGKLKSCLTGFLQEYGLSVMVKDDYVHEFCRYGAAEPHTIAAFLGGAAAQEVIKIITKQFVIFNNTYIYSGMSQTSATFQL
Kind of experiment: Inhibition of NAE (unknown origin)-mediated neddylation assessed as suppression of cullin1-Nedd8 adduct formation at 25 uM preincubated for 10 mins followed by ATP addition and measured after 30 mins by immunoblot analysis relative to control. The conditions noted are these: time 40.0 min. (In western blotting, separated proteins are transferred to a membrane and probed.)

Experiment [2] deals with A549. Kind of experiment: Antiproliferative activity against human A549 cells assessed as inhibition of cell proliferation at 100 uM incubated for 48 hrs by CCK-8 assay relative to control. Format: functional. Further details: scale not given: the % may be the effect or the level left. Summed up: (§1)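 Cells from ATCC, passaged six times, grown in DMEM with 10% FBS and penicillin/streptomycin at 37 °C under 5% CO2. Seeded at 2500 cells/well, cultured overnight, treated 48 h, viability read by CCK-8. Run in triplicate; values are the mean of three experiments.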
Background: Tetrazolium assays rely on reduction of a dye to a coloured formazan, in cell work by metabolically active cells.

Another experiment concerns NCI-H1299. Kind of experiment: Antiproliferative activity against human H1299 cells incubated for 48 hrs by CCK-8 assay. Format: functional, cell-based. The conditions noted are these: NCI-H1299, 48 h. The essentials: as §1
The test system of a further experiment is BEAS-2B. The experiment is described as follows: Cytotoxicity against human BEAS-2B cells incubated for 48 hrs by CCK-8 assay. Format: cell-based. Summed up:
as §1

Experiment [3] can be described thus: Cytotoxicity against human […] cells incubated for 48 hrs by CCK-8 assay. The class given is cell-based. Summed up:
as §1

For experiment [4], the system named is A549. The experiment is described as follows: Antiproliferative activity against human A549 cells incubated for 48 hrs by CCK-8 assay. Format: functional, cell-based. Particulars: A549, 48 h. The essentials:
as §1

As to `CCOc1nc2cccc(C(=O)NCCc3c(Cl)cccc3Cl)c2n1Cc1ccc(-c2ccccc2-c2nnn[nH]2)cc1`, the inhibition (commonly the drop in the measured response relative to a control, in per cent) in experiment [1] came to 86.7%. Besides, in the experiment on A549 [2], the Activity is 45.5%.

On to `CCOc1nc2cccc(C(=O)NCCCOC)c2n1Cc1ccc(-c2ccccc2-c2nnn[nH]2)cc1`, for which the inhibition in experiment [1] was determined as 27.9%. Besides, in the experiment with A549 [2], the Activity was 10.1%.

For `CCOc1nc2cccc(C(=O)Nc3ccc(S(N)(=O)=O)cc3)c2n1Cc1ccc(-c2ccccc2-c2nnn[nH]2)cc1`, the inhibition in experiment [1] stood at 60.9%. The Activity with A549 [2] is on record as 54.4%.

Regarding `CCOc1nc2cccc(C(=O)NCCc3ccc(Cl)cc3)c2n1Cc1ccc(-c2ccccc2-c2nnn[nH]2)cc1`, in experiment [1], the inhibition is 47.6%. The Activity with A549 [2] is given as 36.2%.

With `CCOc1nc2cccc(C(=O)Nc3ccccc3)c2n1Cc1ccc(-c2ccccc2-c2nnn[nH]2)cc1`, in experiment [1], the inhibition is 34.6%. Besides, in the experiment with A549 [2], the Activity was determined as 13.1%.

Turning to `CCOc1nc2cccc(C(=O)NCCc3ccc(Br)cc3)c2n1Cc1ccc(-c2ccccc2-c2nnn[nH]2)cc1`, the inhibition in experiment [1] was determined as 66.1%. The Activity in the experiment on A549 [2] is recorded as 51.4%.

For `CCOc1nc2cccc(C(=O)NCCc3ccccc3Cl)c2n1Cc1ccc(-c2ccccc2-c2nnn[nH]2)cc1`, the inhibition in experiment [1] was found to be 57.4%. In addition, the Activity in the experiment on A549 [2] is recorded as 36.6%.

Turning to `CCOc1nc2ccccc2n1Cc1ccc(-c2ccccc2-c2nn[nH]n2)cc1`, the inhibition in experiment [1] was determined as 18.9%. The Activity in the experiment with A549 [2] came out at 9.5%.

`CCOc1nc2cccc(C(=O)NCc3ccc(F)cc3)c2n1Cc1ccc(-c2ccccc2-c2nnn[nH]2)cc1`: the inhibition in experiment [1] stood at 38.1%. Further, in the experiment on A549 [2], the Activity is given as 35.4%.

Regarding `CCOc1nc2cccc(C(=O)NC3CC3)c2n1Cc1ccc(-c2ccccc2-c2nnn[nH]2)cc1`, the inhibition in experiment [1] worked out at 30.9%. In addition, in the experiment on A549 [2], the Activity is given as 11.3%.

For `CCOc1nc2cccc(C(=O)OC(C)OC(=O)OC3CCCCC3)c2n1Cc1ccc(-c2ccccc2)cc1` (centres undefined), the inhibition in experiment [1] stood at 29.5%. Also, the Activity in the experiment with A549 [2] is recorded as 34.2%.

Take `NS(=O)(=O)OC[C@@H]1C[C@@H](n2ccc3c(N[C@H]4CCc5ccccc54)ncnc32)C[C@@H]1O` [PEVONEDISTAT]: the inhibition in experiment [1] worked out at 90.5%. Further, the IC50 (as a rule, the concentration needed to halve the response being measured) in the experiment on NCI-H1299 came to 0.49 µM; in the experiment on BEAS-2B it was 1.22 µM; in experiment [3] it was 4.03 µM; in the experiment with A549 [4], 0.63 µM. The Activity in the experiment on A549 [2] turned out to be 91.4%.

For `CCOc1nc2cccc(C(=O)Nc3ccc4c(c3)OCO4)c2n1Cc1ccc(-c2ccccc2-c2nnn[nH]2)cc1`, the inhibition in experiment [1] came to 34.9%. Moreover, the Activity in the experiment with A549 [2] is reported as 16.7%.

For the compound `CCOc1nc2cccc(C(=O)OC(C)OC(=O)OC3CCCCC3)c2n1Cc1ccc(-c2ccccc2-c2nn[nH]n2)cc1` (centres undefined) [CANDESARTAN CILEXETIL], the inhibition in experiment [1] is 87.8%. The values for the IC50 (with BEAS-2B; in experiment [3]; with A549 [4]) were 79.8 µM, 82.7 µM and 65.9 µM, respectively. In addition, the Activity with A549 [2] was determined as 69.2%.

Consider `CCOc1nc2cccc(C(=O)NCCc3cccc(OC)c3)c2n1Cc1ccc(-c2ccccc2-c2nnn[nH]2)cc1`, for which the inhibition in experiment [1] came out at 43.6%. Besides, the Activity in the experiment on A549 [2] is 57.7%.

As to `CCOc1nc2cccc(C(=O)Nc3ccc(F)cc3)c2n1Cc1ccc(-c2ccccc2-c2nnn[nH]2)cc1`, in experiment [1], the inhibition amounted to 45.3%. In addition, in the experiment on A549 [2], the Activity is listed as 66.3%.

Regarding `CCOc1nc2cccc(C(=O)N[C@H]3CC[C@H](C(=O)OC)CC3)c2n1Cc1ccc(-c2ccccc2-c2nnn[nH]2)cc1`, in experiment [1], the inhibition was found to be 28.6%. For the same compound, in the experiment on A549 [2], the Activity is given as 9.2%.

As for `CCOc1nc2cccc(C(=O)NC3CCCCC3)c2n1Cc1ccc(-c2ccccc2-c2nnn[nH]2)cc1`, in experiment [1], the inhibition was 36.8%. In the experiment with A549 [2], the Activity was 12.1%.

Regarding `CCOc1nc2ccc(C(=O)OC(C)OC(=O)OC3CCCCC3)cc2n1Cc1ccc(-c2ccccc2-c2nnn[nH]2)cc1` (centres undefined), the inhibition in experiment [1] amounted to 43.2%. Moreover, the Activity in the experiment on A549 [2] came to 56.9%.

As to `CCOc1nc2cccc(C(=O)NC(c3ccccc3)c3ccccc3)c2n1Cc1ccc(-c2ccccc2-c2nnn[nH]2)cc1`, the inhibition in experiment [1] was found to be 35.7%. Further, the Activity in the experiment with A549 [2] is reported as 31.6%.

Turning to `CCCC(=O)N(Cc1ccc(-c2ccccc2-c2nnn[nH]2)cc1)c1ccccc1C(=O)OC(C)OC(=O)OC1CCCCC1` (centres undefined), the inhibition in experiment [1] came out at 32.6%. Moreover, the Activity with A549 [2] turned out to be 15.2%.

With `CCOc1nc2cccc(C(=O)NCCc3ccc(C)cc3)c2n1Cc1ccc(-c2ccccc2-c2nnn[nH]2)cc1`, the inhibition in experiment [1] stood at 32.1%. Moreover, in the experiment with A549 [2], the Activity is recorded as 15.7%.

On to `CCOc1nc2cccc(C(=O)NCCc3ccc4c(c3)OCO4)c2n1Cc1ccc(-c2ccccc2-c2nnn[nH]2)cc1`, for which the inhibition in experiment [1] was found to be 35.7%. The Activity with A549 [2] came out at 14.2%.

For `CCOC(=O)CNC(=O)c1cccc2nc(OCC)n(Cc3ccc(-c4ccccc4-c4nnn[nH]4)cc3)c12`, the inhibition in experiment [1] is 46.5%. For the same compound, in the experiment on A549 [2], the Activity was 32.7%.

With `CCOc1nc2cc(C(=O)OC(C)OC(=O)OC3CCCCC3)ccc2n1Cc1ccc(-c2ccccc2-c2nnn[nH]2)cc1` (centres undefined), the inhibition in experiment [1] was determined as 44.7%. In the experiment with A549 [2], the Activity is reported as 33.3%.

Turning to `CCOc1nc2cccc(C(=O)NCCc3ccccc3)c2n1Cc1ccc(-c2ccccc2-c2nnn[nH]2)cc1`, in experiment [1], the inhibition is 39.4%. Besides, the Activity in the experiment on A549 [2] was determined as 43.8%.

`CCOc1nc2cccc(C(=O)NCCCCc3ccccc3)c2n1Cc1ccc(-c2ccccc2-c2nnn[nH]2)cc1`: the inhibition in experiment [1] was determined as 64.6%. The Activity in the experiment with A549 [2] is under 20%.

Consider `CCCNC(=O)c1cccc2nc(OCC)n(Cc3ccc(-c4ccccc4-c4nnn[nH]4)cc3)c12`, for which the inhibition in experiment [1] was 32.6%. For the same compound, the Activity with A549 [2] is 12.5%.

Take `CCOc1nc2cccc(C(=O)NCc3ccccc3)c2n1Cc1ccc(-c2ccccc2-c2nnn[nH]2)cc1`: the inhibition in experiment [1] was 48.9%. In addition, the Activity in the experiment with A549 [2] stood at 54.5%.

As to `CCOc1nc2cccc(C(=O)OC(C)OC(=O)OC3CCCCC3)c2n1Cc1ccc(-c2ccccc2-c2noc(=O)[nH]2)cc1` (centres undefined), the inhibition in experiment [1] is 34.2%. The Activity with A549 [2] was determined as 14.6%.

Turning to `CCOc1nc2cccc(C(=O)OC(C)OC(=O)OC3CCCCC3)c2n1Cc1ccc(-c2ccccc2-c2nnnn2C)cc1` (centres undefined), the inhibition in experiment [1] was found to be 41.2%. For the same compound, the Activity with A549 [2] was determined as 16.8%.

As for `CCOc1nc2cccc(C(=O)Nc3ccc(OC)cc3)c2n1Cc1ccc(-c2ccccc2-c2nnn[nH]2)cc1`, in experiment [1], the inhibition amounted to 25.8%. In addition, in the experiment with A549 [2], the Activity is on record as 10.5%.

As for `CCOc1nc2cccc(C(=O)NCCCN(C)C)c2n1Cc1ccc(-c2ccccc2-c2nnn[nH]2)cc1`, the inhibition in experiment [1] stood at 29.5%. For the same compound, the Activity in the experiment with A549 [2] was determined as 9.8%.

For the compound `CCOc1nc2cccc(C(=O)NCCCNC3CCCCC3)c2n1Cc1ccc(-c2ccccc2-c2nnn[nH]2)cc1`, the inhibition in experiment [1] was found to be 29.4%. In addition, in the experiment with A549 [2], the Activity came to 11.2%.

Turning to `CCOc1nc2cccc(C(=O)NCCc3ccc(F)cc3F)c2n1Cc1ccc(-c2ccccc2-c2nnn[nH]2)cc1`, in experiment [1], the inhibition was found to be 35.8%. The Activity in the experiment with A549 [2] is recorded as 12.5%.

With `CCOc1nc2cccc(C(=O)NCc3ccco3)c2n1Cc1ccc(-c2ccccc2-c2nnn[nH]2)cc1`, the inhibition in experiment [1] came out at 37.5%. Further, the Activity with A549 [2] is listed as 18.9%.

As to `CCOc1nc2cccc(C(=O)NCc3ccc4c(c3)OCO4)c2n1Cc1ccc(-c2ccccc2-c2nnn[nH]2)cc1`, the inhibition in experiment [1] turned out to be 47.9%. In the experiment with A549 [2], the Activity amounted to 53.19%.

For the compound `CCOc1nc2cccc(C(=O)Nc3ccncc3)c2n1Cc1ccc(-c2ccccc2-c2nnn[nH]2)cc1`, the inhibition in experiment [1] was 39.8%. The Activity in the experiment with A549 [2] is on record as 39.5%.

In the case of `CCOc1nc2cccc(C(=O)NCCc3ccc([N+](=O)[O-])cc3)c2n1Cc1ccc(-c2ccccc2-c2nnn[nH]2)cc1`, the inhibition in experiment [1] was 47.5%. The Activity in the experiment with A549 [2] stood at 53.5%.

Consider `CCOc1nc2cccc(C(=O)NOCc3ccccc3)c2n1Cc1ccc(-c2ccccc2-c2nnn[nH]2)cc1`, for which the inhibition in experiment [1] worked out at 39.8%. In addition, the Activity in the experiment on A549 [2] is 24.3%.

For `CCOc1nc2cccc(C(=O)NC3CCCC3)c2n1Cc1ccc(-c2ccccc2-c2nnn[nH]2)cc1`, in experiment [1], the inhibition was 39.7%. Also, in the experiment on A549 [2], the Activity was 11.9%.
